One series addresses T1, Acid ceramidase (Homo sapiens, UniProt Q13510).
T1 sequence (Q13510 whole entry): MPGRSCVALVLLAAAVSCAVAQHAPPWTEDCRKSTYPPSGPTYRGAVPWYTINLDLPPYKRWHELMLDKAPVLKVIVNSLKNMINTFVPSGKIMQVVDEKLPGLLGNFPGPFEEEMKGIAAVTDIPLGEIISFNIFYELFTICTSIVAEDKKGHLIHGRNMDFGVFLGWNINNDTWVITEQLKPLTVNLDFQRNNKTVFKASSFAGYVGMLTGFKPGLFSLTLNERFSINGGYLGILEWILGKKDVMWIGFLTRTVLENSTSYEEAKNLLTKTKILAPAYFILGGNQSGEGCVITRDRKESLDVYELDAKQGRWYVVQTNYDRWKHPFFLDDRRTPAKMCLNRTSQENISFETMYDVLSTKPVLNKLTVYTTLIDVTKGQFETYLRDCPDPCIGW
Briefly: Inhibition of recombinant human acid ceramidase expressed in HEK293 cells using N-[(1S,2R)-2-hydroxy-1-(hydroxymethyl)-4-(2-oxochromen-7-yl)-oxybutyl]dodecanamide substrate preincubated for 10 mins. It is filed as cell-based. Put shortly:
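AC-enriched lysosomal lysate from HEK293 cells stably expressing human AC, preincubated 10 min with compound. Coumarin-linked dodecanamide substrate then added at 5 μM final and incubated 3 h at 37 °C. Reaction stopped with MeOH, then NaIO4 at pH 10.6 for 2 h at 37 °C in the dark; umbelliferone fluorescence read at 355/460 nm. IC50 from nonlinear regression; mean of ≥2 determinations.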

A short description of series [1]: Stability in 1 % DMSO containing phosphate-buffered solution assessed as half life at 10 uM at pH 7.4 under shaking by UPLC method. The series is classed as physicochemical. Conditions: for t1/2: buffer, pH 7.4, 10 µM; for half-life at 10 µM: phosphate-buffered solution, pH 7.4. Put shortly:
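Compound incubated at 10 μM in PBS pH 7.4; half-life derived by fitting the decay profile.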

Series [2] is described as follows: Chemical stability in AC assay buffer at 10 uM at pH 4.5 under shaking by UPLC method. The settings on record: pH 4.5, 10 µM. It is filed as physicochemical.
In series [3] the target is T2, Acid ceramidase (Homo sapiens) (UniProt Q13510).
T2 sequence (whole entry): T1 sequence (Q13510 whole entry)
Briefly: Inhibition of recombinant human acid ceramidase expressed in HEK293 cells at 5 uM using N-[(1S,2R)-2-hydroxy-1-(hydroxymethyl)-4-(2-oxochromen-7-yl)-oxybutyl]dodecanamide substrate preincubated for 10 mins. It is filed as cell-based.

Series [4] concerns Mus musculus. Briefly: Inhibition of acid ceramidase in C57BL/6 mouse cerebral cortex at 10 mg/kg, ip after 24 hrs by bicinchoninic acid based protein assay. It is filed as functional, organism-based. Put shortly: (§1)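 Male C57BL/6 mice dosed ip at 10 mg/kg in 15% PEG/15% Tween-80/70% saline; lung and cerebral cortex collected 30 min–24 h after dosing. Lysosomal extracts were prepared by sonication and differential centrifugation, then incubated at pH 4.5 with 50 μM C12-ceramide for 1 h at 37 °C. Lauric acid product measured by UPLC–MS with an internal standard; activity expressed as % of vehicle; n = 6.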

Series [5] deals with Mus musculus. The series is described as follows: Inhibition of acid ceramidase in C57BL/6 mouse lung at 10 mg/kg, ip after 24 hrs by bicinchoninic acid based protein assay. The series is classed as functional, organism-based. Put shortly:
as §1

Series [6] relates to Mus musculus. Briefly: Inhibition of acid ceramidase in C57BL/6 mouse lung assessed as increase in ceramide level at 10 mg/kg, ip upto 6 hrs by LC-MS method. The series is classed as functional, organism-based.
Series [7] deals with Mus musculus. The series is described as follows: Inhibition of acid ceramidase in C57BL/6 mouse lung assessed as increase in dihydroceramide level at 10 mg/kg, ip upto 6 hrs by LC-MS method. The series is classed as functional, organism-based.
Series [8] deals with Mus musculus. The series is described as follows: Inhibition of acid ceramidase in C57BL/6 mouse lung assessed as decrease in sphingosine level at 10 mg/kg, ip after 3 hrs by LC-MS method. It is filed as functional, organism-based.
The subject of series [9] is Mus musculus. Briefly: Inhibition of acid ceramidase in C57BL/6 mouse lung assessed as decrease in sphingosine-1-phosphate level at 10 mg/kg, ip after 3 hrs by LC-MS method. The series is classed as functional, organism-based.
Series [10] has as its system Mus musculus. Briefly: Inhibition of acid ceramidase in C57BL/6 mouse cerebral cortex assessed as changes in sphingolipid level at 10 mg/kg, ip by LC-MS method. It is filed as functional, organism-based.

Activity calls are given as the source filed them. Some results are limits rather than exact numbers.

Usually IC50 stands for the concentration that gives 50% inhibition. For `Cc1ccc(CCCCNC(=O)n2c(=O)oc3ccccc32)cc1`, the IC50 at Acid ceramidase (read-out: IC50) came out at 25 nM. On to `O=C(NCCc1ccccc1)n1c(=O)oc2ccccc21`, for which the IC50 on Acid ceramidase (read-out: IC50) worked out at 121 nM. For the compound `O=C(NCCCCc1ccccc1)n1c(=O)oc2ccccc21`, the t1/2 in [1] turned out to be 0.75 h. As to `O=C(NCCCCc1cccs1)n1c(=O)oc2ccccc21`, on Acid ceramidase (read-out: IC50), the IC50 came to 37 nM. For the compound `O=C(NCCCCc1ccccc1)n1c(=O)oc2ccc(Cl)cc21`, at Acid ceramidase (read-out: IC50), the 50% inhibitory concentration (IC50) worked out at 15 nM. In general, half-life refers to the time needed for the level to fall by half in the phase considered. In the case of `O=C(NCCCCc1ccccc1)n1c(=O)oc2cccc(-c3ccccc3)c21`, the half-life at 10 µM in [1] is 0.117 h.

As for `COc1ccc(-c2ccc3oc(=O)n(C(=O)NCCCCc4ccccc4)c3c2)cc1`, the IC50 on Acid ceramidase (read-out: IC50) was 67 nM. The half-life at 10 µM in [1] is 2.93 h.

`O=C(c1ccccc1)c1ccc2c(c1)oc(=O)n2C(=O)NCCCCc1ccccc1`: in series [2], the Stability entry was “Stable”. Also, in series [1], the half-life at 10 µM worked out at 1.63 h. As for `O=C(NCCCCc1ccccc1)n1c(=O)oc2ccc(C(F)(F)F)cc21`, on Acid ceramidase (read-out: IC50), the IC50 stood at 18 nM. As for `O=C(NCCCCc1ccccc1)n1c(=O)oc2ccc(-c3ccccc3)cc21`, the IC50 at Acid ceramidase (read-out: IC50) was determined as 42 nM. For the same compound, the Stability entry in series [2] is “Stable”. In addition, in [1], the half-life at 10 µM stood at 4.93 h. With `O=C(NCCCCc1ccccc1)n1c(=O)oc2c(-c3ccccc3)cccc21`, the half-life at 10 µM in [1] is greater than 5 h.

For the compound `O=C(NCCCCc1ccc([N+](=O)[O-])cc1)n1c(=O)oc2ccccc21`, the IC50 on Acid ceramidase (read-out: IC50) is 312 nM.

On to `O=C(NCCCCc1ccccc1)n1c(=O)oc2cc(-c3ccccc3)ccc21`, for which the half-life at 10 µM in series [1] is greater than 5 h. Turning to `O=C(NCCCCc1ccc2ccccc2c1)n1c(=O)oc2ccccc21`, the IC50 at Acid ceramidase (read-out: IC50) amounted to 71 nM. On to `O=C(NCCCCc1ccccc1)n1c(=O)oc2cc(F)ccc21`, for which the IC50 on Acid ceramidase (read-out: IC50) was found to be 31 nM. As for `O=C(c1ccccc1)c1ccc2oc(=O)n(C(=O)NCCCCc3ccccc3)c2c1`, the IC50 at Acid ceramidase (read-out: IC50) stood at 24 nM.

In the case of `O=C(NCCSCc1ccccc1)n1c(=O)oc2ccccc21`, at Acid ceramidase (read-out: IC50), the IC50 stood at 65 nM. On to `O=C(NCCCCc1ccccc1)n1c(=O)oc2cc(Br)ccc21`, for which the IC50 at Acid ceramidase (hek293, read-out: IC50) was found to be 31 nM. In series [1], the t1/2 amounted to 0.4 h.

In the case of `O=C(NCCCCc1ccccc1)n1c(=O)oc2cc([N+](=O)[O-])ccc21`, in [2], the Stability entry is given as “Stable”.

In the case of `O=C(NCCCCc1ccccc1)n1c(=O)oc2cc(Cl)c(Cl)cc21`, in series [1], the half-life at 10 µM was determined as 0.917 h.

As for `O=C(NCCCCc1ccccc1)n1c(=O)oc2cccc(Br)c21`, the IC50 entry on Acid ceramidase (hek293) is given as “ND(Unstable)”. In the case of `O=C(NCCCCc1ccccc1)n1c(=O)oc2ccc(F)cc21`, the IC50 at Acid ceramidase (read-out: IC50) amounted to 12 nM. Turning to `O=C(NCCCCc1ccccc1)n1c(=O)oc2ccc([N+](=O)[O-])cc21`, the Stability result in series [2] is on record as “Stable”.

As for `CN(CCNC(=O)n1c(=O)oc2ccccc21)Cc1ccccc1`, in series [3], the inhibition result was “inactive”. As to `COc1ccc(-c2ccc3c(c2)oc(=O)n3C(=O)NCCCCc2ccccc2)cc1`, the half-life at 10 µM in series [1] was 2.2 h.

For `O=C(NCCCCc1ccccc1)n1c(=O)oc2cc(-c3ccc(F)cc3)ccc21`, in [1], the half-life at 10 µM is greater than 5 h. `Cc1cccc2oc(=O)n(C(=O)NCCCCc3ccccc3)c12`: at Acid ceramidase (hek293), the IC50 entry is reported as “ND(Unstable)”.

Consider `O=C(NCCCCCCc1ccccc1)n1c(=O)oc2ccccc21`, for which the IC50 at Acid ceramidase (read-out: IC50) was 51 nM. The same measure, in the same setting: with `O=C(NCCOCc1ccccc1)n1c(=O)oc2ccccc21` the figure was 649 nM. Turning to `O=C(NCCCCc1ccccc1)n1c(=O)oc2ccc(-c3ccc(F)cc3)cc21`, the half-life at 10 µM in series [1] is greater than 5 h. As to `O=C(c1ccc(Cl)cc1)c1ccc2c(c1)oc(=O)n2C(=O)NCCCCc1ccccc1`, the Stability result in series [2] is on record as “Stable”. Besides, the half-life at 10 µM in series [1] turned out to be 4.57 h.

As to `O=C(NCCCCc1ccccc1)n1c(=O)oc2cc(Cl)ccc21`, the Stability entry in series [2] is listed as “Stable”. Besides, in series [1], the half-life at 10 µM worked out at 0.967 h. Further, the inhibition result with Mus musculus [4], in the series on Mus musculus [5], with Mus musculus [6], in the series with Mus musculus [7], in the series with Mus musculus [8] and in the series with Mus musculus [9] was “Active” throughout. The inhibition entry in the series on Mus musculus [10] was “inactive”.

(Values after ChEMBL document CHEMBL3739420, “Benzoxazolone Carboxamides as Potent Acid Ceramidase Inhibitors: Synthesis and Structure-Activity Relationship (SAR) Studies” (J Med Chem, 2015).)
